In article PMC2775413 (Bioorganic & medicinal chemistry, 2009):

Tests used:
[1] = Metabolism of prodrugs in fresh mouse plasma with NADPH regenerating system; type: in vitro ADME; conditions: 37 °C; for Metabolism in fresh mouse plasma (prodrug remaining by HPLC): NADPH regenerating system, over 80 minutes
[2] = Metabolism in fresh mouse brain homogenate with NADPH; type: in vitro ADME; conditions: PBS pH 7.4, 37 °C, NADPH in excess
Summary of the method: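 Three fresh mouse brains were homogenized in PBS pH 7.4 (1 mL per brain) with NADPH regenerating buffers A and B, then pooled. Test compound was added from a 200 μM stock and incubated at 37 °C for 0, 10, 20 and 40 min. Reactions were stopped by heating to 95 °C for 1 min. HPLC with UV at 310 or 260 nm depending on compound; analyte/internal standard peak-area ratio normalized to t = 0.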

[3] = Anaerobic microsome assay for azide metabolism; type: in vitro ADME, rat
Summary of the method: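 Rat liver microsomes, NADPH regenerating system, test azide added from a 100 μM stock. PBS was deoxygenated by N2 bubbling for 15 min. Vials were sealed with septa, the headspace N2-purged and kept under an N2 balloon, and equilibrated at 37 °C. Microsomes were injected through the septum and incubated 0, 10, 20, 40 min. Acetonitrile quench, protein precipitation at 0 °C, supernatant dried, reconstituted in 2% formic acid, HPLC; peak area normalized to t = 0.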

[4] = Mouse brain uptake study after i.p. injection; type: in vivo; conditions: for Brain AUC over the 20-minute experiment compared with 5: i.p., 5 at 3.7 mg/kg
Standard microsome assay = type: in vitro ADME, rat; conditions: 37 °C

1-((S)-1-{2-[2-aminoethyl]phenylamino}-5-nitroguanidinopentan-2-ylcarbamoyloxy)ethyl pivalate [Compound 3]
Conversion of prodrug to parent compound (4) in mouse plasma ([1]; HPLC peak of 4 over time): converted to the parent compound
Metabolism in fresh mouse plasma (prodrug remaining by HPLC) [1]: rapid
Metabolism in mouse brain homogenate (compound amount over time) [2]: decreased over the course of the experiment

Cc1cc(N)nc(C[C@@H]2CNC[C@@H]2OCCN=[N+]=[N-])c1 (racemic) [Compound 1, 6-((4-(2-Azidoethoxy)pyrrolidin-3-yl)methyl)-4-methyl-pyridin-2-amine]
Formation of amine from azide (mass spectral analysis of reaction mixtures) ([3]; anaerobic microsome incubation): no peak corresponding to the amine
Metabolism in fresh mouse plasma (prodrug remaining by HPLC) [1]: No significant metabolism
Metabolism in mouse brain homogenate (compound amount over time) [2]: did not decrease

CC(=O)N(CCO[C@H]1CNC[C@H]1Cc1cc(C)cc(N)n1)CCc1cccc(F)c1 (racemic) [Compound 6, N-(2-(4-((6-Amino-4-methylpyridin-2-yl)-methyl)pyrrolidin-3-yloxy)ethyl)-N-(3-fluoro-phenethyl)acetamide]
Time of peak brain concentration ([4]; mouse, i.p. 4.1 mg/kg, 20-minute experiment): 5 min
Brain AUC over the 20-minute experiment compared with 5 ([4]; mouse): roughly the same

COC(=O)N(CCO[C@H]1CNC[C@H]1Cc1cc(C)cc(N)n1)CCc1cccc(F)c1 (racemic) [Compound 7, Methyl 2-(4-((6-amino-4-methylpyridin-2-yl)-methyl)pyrrolidin-3-yloxy)ethyl(3-fluoro-phenethyl)carbamate]
Tmax ([4]; mouse, plasma, ip, 4.3 mg/kg): 5 min

Cc1cc(N)nc(C[C@@H]2CNC[C@@H]2OCCNCCc2cccc(F)c2)c1 [Compound 5]
Amount of compound lost with rat liver microsomes (Standard microsome assay; over 30 minutes, in presence and absence of NADPH): approximately 20%
Toxicity in mice ([4]; i.p. injection at 3.7 mg/kg): no toxicity was observed

Cc1cc(N)nc(C[C@@H]2CNC[C@@H]2OCCN(CCc2cccc(F)c2)C(=O)OCc2ccccc2)c1 [Compound 8, Benzyl 2-(4-((6-amino-4-methylpyridin-2-yl)-methyl)pyrrolidin-3-yloxy)ethyl(3-fluoro-phenethyl)carbamate]
Peak plasma concentration ([4]; mouse, i.p. 5.1 mg/kg, 20-minute experiment): around 1 μM
Brain AUC over the 20-minute experiment compared with 5 ([4]; mouse): much lower

Cc1cc(-c2ccccc2)nnc1NCCN1CCOCC1 [minaprine, reference compound]
Concentration remaining with microsomes at 20 min (Standard microsome assay; 20 min): not quantifiable
Metabolism by microsomes under anaerobic conditions ([3]; 37 °C, deoxygenated buffer, nitrogen atmosphere, NADPH): metabolized readily
